Measured values published in ChEMBL document CHEMBL1151731, “Targeting pro-invasive oncogenes with short chain fatty acid-hexosamine analogues inhibits the mobility of metastatic MDA-MB-231 breast cancer cells” (J Med Chem, 2008).
Activity calls are given as the source filed them. The calls are words filed in the database; no cut-off is given here.

Assays:
MDA-MB-231 [1] = experiment: Increase in sialic acid production in human MDA-MB-231 cells by periodate-resorcinal assay; type: functional, cell-based
How it was run: (§1)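 Periodate-resorcinol assay for total sialic acid, adapted to small volumes. Treated cells were trypsinized, washed and resuspended in PBS, Coulter-counted, and lysed by three freeze-thaw cycles. Readings taken within five minutes. Molecules per cell calculated from the harvested cell number and a sialic acid standard curve run alongside. SEM, n ≥ 3.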

HEK AD293 (Homo sapiens) = experiment: Inhibition of NF-kappaB transcriptional activity in human HEK AD293 cells by luciferase reporter gene assay
MDA-MB-231 [2] = experiment: Cytotoxicity against human MDA-MB-231 cells at >= 150 uM; type: functional, cell-based
MDA-MB-231 [3] = experiment: Suppression of MUC1 transcription in human MDA-MB-231 cells by qRT-PCR; type: functional, cell-based
How it was run: (§2)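 MDA-MB-231 RNA extracted with Trizol, DNase-treated and column-purified. qRT-PCR with Ct values in quadruplicate; relative expression by 2^-ΔΔCt from average Ct. Amplicons verified by agarose gel electrophoresis.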

MDA-MB-231 [4] = experiment: Increase in MUC1 mRNA transcription in human MDA-MB-231 cells by qRT-PCR; type: functional, cell-based; how it was run: as §2
MDA-MB-231 [5] = experiment: Growth inhibition of human MDA-MB-231 cells after 15 days; type: functional, cell-based
How it was run: (§3)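 Proliferation followed over time up to 15 days in MDA-MB-231 cells (RPMI-1640, 10% FBS, 37 °C, 5% CO₂). Compound added at plating from EtOH stock, final EtOH 0.4% v/v. Data averaged from triplicate experiments.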

MDA-MB-231 [6] = experiment: Enhancement of NFkappaB1 level in human MDA-MB-231 cells by qRT-PCR; type: functional, cell-based; how it was run: as §2
MDA-MB-231 [7] = experiment: Downregulation of CXCR4 in human MDA-MB-231 cells by qRT-PCR; type: functional, cell-based
MDA-MB-231 [8] = experiment: Growth inhibition of human MDA-MB-231 cells after 3 to 5 days; type: functional, cell-based; how it was run: as §3
MDA-MB-231 [9] = experiment: Increase in human MDA-MB-231 cells invasion at 30 mM; type: functional, cell-based
MDA-MB-231 [10] = experiment: Increase in intracellular sialic acid production in human MDA-MB-231 cells at 50 mM; type: functional, cell-based
MDA-MB-231 [11] = experiment: Increase in human MDA-MB-231 cells invasion at 10 mM; type: functional, cell-based
MDA-MB-231 [12] = experiment: Reduction of endogenous NFKB1 (p105) mRNA level in human MDA-MB-231 cells; type: functional, cell-based
[13] = molecular target: T1, Histone deacetylase (Homo sapiens) (UniProt Q13547+O15379+Q9UBN7+Q92769+Q9UQL6+Q8WUI4+Q9BY41+Q96DB2+P56524+Q9UKV0+Q969S8); experiment: Inhibition of HDAC in human MDA-MB-231 cells assessed as increase in histone H3 acetylation after 2 days by densitometry
[14] = molecular target: T1, Histone deacetylase (Homo sapiens); experiment: Inhibition of HDAC in human MDA-MB-231 cells assessed as decrease in MUC1 mRNA expression qRT-PCR; type: cell-based
MDA-MB-231 [15] = experiment: Effect on proteosomal activity of human MDA-MB-231 cells measured after 3 days in absence of epoxomicin; type: functional, cell-based
How it was run: (§4)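 Viable MDA-MB-231 cells (100000 in 100 µL RPMI) incubated with a succinyl luminogenic proteasome substrate; activity expressed as luminescence normalized to untreated controls. Analogue exposure 3 days; epoxomicin control exposure 6 h. SEM of independent experiments in triplicate.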

MDA-MB-231 [16] = experiment: Inhibition of proteosomal activity of human MDA-MB-231 cells measured after 6 hrs in presence of epoxomicin; type: functional, cell-based; how it was run: as §4
MDA-MB-231 [17] = experiment: Inhibition of human MDA-MB-231 cells invasion at 50 uM by Boyden chamber assay; type: functional, cell-based
[18] = molecular target: T1, Histone deacetylase (Homo sapiens); experiment: Inhibition of HDAC in human MDA-MB-231 cells assessed as increase in p21 mRNA level by qRT-PCR; type: cell-based
MDA-MB-231 [19] = experiment: Antiproliferative activity against human MDA-MB-231 cells by Coulter counting analysis; type: functional, cell-based
How it was run: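 MDA-MB-231 cells grown in RPMI-1640 with 10% FBS and plated at 27000 cells/cm² with compound added at plating from EtOH stock (final EtOH 0.4% v/v). Incubated 3 days at 37 °C, 5% CO₂. Viable cells trypsinized and counted on a Coulter counter. SEM, n ≥ 3.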

MDA-MB-231 [20] = experiment: Inhibition of human MDA-MB-231 cells migration at 50 uM by Boyden chamber assay; type: functional, cell-based
MDA-MB-231 [21] = experiment: Suppression of CXCR4 mRNA in human MDA-MB-231 cells after 3 days by qRT-PCR; type: functional, cell-based
How it was run: (§5)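 Cells exposed 3 days to compound. RNA extracted with Trizol, DNase-treated and column-purified. qRT-PCR with Ct measured in quadruplicate; relative expression by the 2^-ΔΔCt method. Products checked on agarose gel. SEM of independent experiments done in triplicate.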

MDA-MB-231 [22] = experiment: Induction of salic acid production in human MDA-MB-231 cells by periodate-resorcinal assay; type: functional, cell-based; how it was run: as §1
MDA-MB-231 [23] = experiment: Suppression of pro-MMP9 mRNA level in human MDA-MB-231 cells after 3 days by qRT-PCR; type: functional, cell-based; how it was run: as §5
MDA-MB-231 [24] = experiment: Inhibition of NF-kappaB transcriptional activity in human MDA-MB-231 cells at 125 uM by luciferase reporter gene assay; type: cell-based; parameters: scale not given: the % may be the effect or the level left
How it was run: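 MDA-MB-231 cells electroporated with an NF-κB luciferase reporter plus an equal mass of SV-promoter β-galactosidase plasmid. Replated after 24 h recovery and treated with compound. NF-κB transactivation taken as the luciferase to β-galactosidase activity ratio. SEM of independent experiments in triplicate.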

MDA-MB-231 [25] = experiment: Decrease in MMP9 gelatinase activity in human MDA-MB-231 cells after 3 days by Zymogram assay; type: functional, cell-based
HEK293 = experiment: Inhibition of NF-kappaB transcriptional activity in human HEK AD293 cells at 125 uM by luciferase reporter gene assay; type: cell-based; parameters: scale not given: the % may be the effect or the level left
How it was run: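 HEK AD293 cells (DMEM, 10% FBS) lipofected with an NF-κB consensus luciferase reporter plus an equal mass of SV-promoter β-galactosidase plasmid. Replated after 24 h recovery and treated with compound. Luciferase read by chemiluminescence and β-galactosidase colorimetrically; activity expressed as their ratio. SEM of independent experiments in triplicate.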

MDA-MB-231 [26] = experiment: Inhibition of human MDA-MB-231 cells migration at 50 uM after 3 days by Boyden chamber assay; type: functional, cell-based
How it was run: (§6)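 Cells pretreated 2 or 3 days with compound (final EtOH 0.4% v/v), then trypsinized and resuspended in serum-free RPMI-1640. 50000 viable cells per chamber (equal loading confirmed by WST-8) in modified Boyden chambers. Migration measured through 8.0 µm pores toward a serum gradient; invasion through a Matrigel layer. After 24 h at 37 °C, cells were stained with Diff-Quik and counted. Viability rechecked by WST-8 at 24 h. SEM of technical replicates (n = 6 or 3); double-sided t test.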

MDA-MB-231 [27] = experiment: Growth inhibition of human MDA-MB-231 cells assessed as rounded-up morphology after 3 days by phase contrast micrograph
MDA-MB-231 [28] = experiment: Decrease in MUC1 mRNA transcription in human MDA-MB-231 cells by qRT-PCR; type: functional, cell-based; how it was run: as §2
MDA-MB-231 [29] = experiment: Inhibition of human MDA-MB-231 cells invasion at 50 uM after 3 days by Boyden chamber assay; type: functional, cell-based; how it was run: as §6
MDA-MB-231 [30] = experiment: Inhibition of human MDA-MB-231 cells invasion at 150 uM after 2 days by Boyden chamber assay; type: functional, cell-based; how it was run: as §6
MDA-MB-231 [31] = experiment: Inhibition of human MDA-MB-231 cells invasion at 50 uM after 2 days by Boyden chamber assay; type: functional, cell-based; how it was run: as §6

## CCCC(=O)OC1O[C@H](CO)[C@@H](OC(=O)CCC)[C@H](OC(=O)CCC)[C@@H]1NC(C)=O (stereo partly specified)
MDA-MB-231 [1]
  Activity: Active
HEK AD293 (Homo sapiens)
  Activity: inactive

## CCCC(=O)OC[C@H]1OC(O)[C@@H](NC(C)=O)[C@@H](OC(=O)CCC)[C@@H]1OC(=O)CCC (stereo partly specified)
MDA-MB-231 [1]
  Activity: Active
MDA-MB-231 [2]
  Activity: Active
MDA-MB-231 [3]
  Activity: Active

## CCCC(=O)OC[C@@H](OC(=O)CCC)[C@@H](OC(=O)CCC)[C@@H]1OC(OC(=O)CCC)(C(=O)OC)C[C@H](OC(=O)CCC)[C@@H]1NC(C)=O (stereo partly specified)
MDA-MB-231 [4]
  Activity: Active
MDA-MB-231 [5]
  Activity: inactive
MDA-MB-231 [6]
  Activity: Active
MDA-MB-231 [7]
  Activity: Active
MDA-MB-231 [8]
  Activity: Active

## CC(=O)N[C@H](C=O)[C@@H](O)[C@H](O)[C@H](O)CO
MDA-MB-231 [9]
  Activity: inactive
MDA-MB-231 [10]
  Activity: Active
MDA-MB-231 [11]
  Activity: Active

## CCCC(=O)OC[C@H]1OC(OC(=O)CCC)[C@@H](OC(=O)CCC)[C@@H](OC(=O)CCC)[C@@H]1OC(=O)CCC (stereo partly specified)
MDA-MB-231 [12]
  Activity: inactive
[13]
  Activity: Active
[14]
  Activity: inactive
MDA-MB-231 [15]
  Activity: inactive
MDA-MB-231 [16]
  Activity: Active
MDA-MB-231 [17]
  Activity: inactive
[18]
  Activity: Active
MDA-MB-231 [19]
  Activity: Active
MDA-MB-231 [20]
  Activity: inactive
MDA-MB-231 [21]
  Activity: Active
MDA-MB-231 [22]
  Activity: inactive
MDA-MB-231 [23]
  Activity: Active

## CCCC(=O)O
[13]
  Activity: Active
[18]
  Activity: Active

## CCCC(=O)OC[C@H]1OC(OC(=O)CCC)[C@@H](NC(C)=O)[C@@H](OC(=O)CCC)[C@@H]1OC(=O)CCC (stereo partly specified)
MDA-MB-231 [24]
  Activity: 75%
MDA-MB-231 [12]
  Activity: Active
[13]
  Activity: Active
MDA-MB-231 [25]
  Activity: Dose-dependent effect
[14]
  Activity: Active
MDA-MB-231 [15]
  Activity: inactive
HEK293
  Activity: 75%
MDA-MB-231 [26]
  Activity: Active
MDA-MB-231 [16]
  Activity: Active
MDA-MB-231 [27]
  Activity: Active
MDA-MB-231 [28]
  Activity: Active
MDA-MB-231 [29]
  Activity: Active
[18]
  Activity: Active
MDA-MB-231 [30]
  Activity: Active
MDA-MB-231 [31]
  Activity: Active
MDA-MB-231 [19]
  Activity: Active
MDA-MB-231 [21]
  Activity: Active
MDA-MB-231 [22]
  Activity: Dose-dependent effect
MDA-MB-231 [23]
  Activity: inactive
